Only some compounds are listed: those with a hit (about 2.7% of all), similar ones and a draw of the others.
mABHD4 FP – ABHD4 (mouse) inhibition, primary FP screen. Q8VD66. purified mABHD4, FP-Rh probe fluorescence polarization. inhibition, % at 8.92 µM. 370,000 tested, 0.54% active. AID 720543;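 active = inhibition exceeding the mean over every tested compound plus 3 SD, cut at about 30% in these data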;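 note: 0% = plate median of compound wells and 100% = S159A mutant with DMSO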
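Assay system: wild-type mouse ABHD4 protein; compound: single nominal dose of 8.92 µM, 0.89% DMSO final; schedule: 45 min + 60 min at 25 °C; measured by: FP readout, ex 525 nm / em 598 nm; evaluation: % inhibition of FP-Rh probe binding versus controls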
TCR CD3 inh – blocks the human TCR-CD3 interaction; TAMRA-labeled TCR probe fluorescence, biochemical; inhibition, % at 9.4 µM; 360,000 tested, 0.37% active; AID 651800; in the data active = inhibition above about 19%;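 note: recombinant mutant TCR 2C K166C tagged with TAMRA read by polarization; 0% = receptor in buffer alone and 100% = receptor with positive control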
HTRA1 inhibitor – inhibitors of human serine peptidase HTRA1 | recombinant HTRA1, FP-rhodamine activity-based probe, fluorescence polarization | inhibition, % at 5.96 µM | 340,000 tested, 0.5% active; in the data active = inhibition above about 36%;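 note: 0% = enzyme with DMSO and 100% = wells lacking enzyme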
Target sequence (Q92743 whole entry, looked up): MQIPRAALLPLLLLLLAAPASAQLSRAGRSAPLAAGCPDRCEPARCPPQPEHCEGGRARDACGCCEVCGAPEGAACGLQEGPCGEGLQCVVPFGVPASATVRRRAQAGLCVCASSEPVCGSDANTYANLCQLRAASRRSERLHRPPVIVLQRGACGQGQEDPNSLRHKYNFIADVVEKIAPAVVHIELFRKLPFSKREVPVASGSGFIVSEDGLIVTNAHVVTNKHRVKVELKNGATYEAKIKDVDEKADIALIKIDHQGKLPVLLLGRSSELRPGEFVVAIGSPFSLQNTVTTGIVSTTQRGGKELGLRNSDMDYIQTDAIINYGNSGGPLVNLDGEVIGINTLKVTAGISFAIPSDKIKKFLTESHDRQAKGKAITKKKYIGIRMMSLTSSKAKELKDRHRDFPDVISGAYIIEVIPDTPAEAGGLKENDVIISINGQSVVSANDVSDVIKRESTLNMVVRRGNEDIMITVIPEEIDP
PRMT1 inh – blocks human protein arginine methyltransferase 1; Q99873; recombinant PRMT1, activity-based probe fluorescence polarization; inhibition, % at 2.79 µM; 370,000 tested, 1.3% active; AID 652257;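 active = inhibition above about 21% made by adding two undisclosed values, limit read from the data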
SIAE primary – inhibitors of human sialic acid acetylesterase SIAE | SIAE FP-Rh probe binding, fluorescence polarization | 370,000 tested, 0.69% active | inhibition, % at 9.66 µM | Q9HAT2;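 active = inhibition above a cutoff: mean of compounds within the control limits plus 3 SD of those, cut at about 17% in these data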;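 note: 0% = plate median of compound wells and 100% = probe without SIAE protein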
HTRA1 conf – confirmation of human HTRA1 inhibitors | inhibition, % at 5.96 µM | recombinant HTRA1, FP-rhodamine activity-based probe, fluorescence polarization | shares compounds with HTRA1 inhibitor | 1,600 tested, 66% active;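 active = mean inhibition over three repeats above a set limit taken from the earlier primary screen, cut at about 37% in these data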;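 note: 0% = HTRA1 with DMSO and 100% = wells lacking HTRA1; inhibitors block probe binding so polarization drops and inhibition rises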
* = called active by the depositor; · = not tested or not shown; + = active, no number.

SMILES	mABHD4 FP	TCR CD3 inh	HTRA1 inhibitor	PRMT1 inh	SIAE primary	HTRA1 conf
Cc1cc2cc(CNC(=S)Nc3ccc(OC(F)F)cc3)ccc2n1C	13	14	52*	10	4	5
Nc1nc(-c2ccccn2)nc(N)c1Cc1ccccc1F	3	7	26	-3	-1	·
COc1ccc(CN(C)C(=O)c2cc(S(=O)(=O)Nc3ccccc3F)ccc2C)c(OC)c1	2	-4	5	4	-5	·
C=CCN1[C@H](CC(C)C)COc2cc(F)ccc2S1(=O)=O	-4	·	·	1	0	·
CCN(C(=O)C1CCN(c2ncccn2)CC1)c1ccccc1	5	·	·	-4	-4	·
COCCCNC(=S)NNC(=O)c1ccccc1Br	-3	-1	-1	1	2	·
CC(=O)N1CCN(c2ccc(NCc3ccc(-c4ccc(Br)cc4)o3)cc2)CC1	29	2	44*	3	8	19
COc1ccc(-c2cc3ccccc3n2CC(O)Cn2nc(C)cc2C)cc1 (centres undefined)	-8	3	38*	1	13	-11
COc1ccc2c(c1)c(C(=O)N/N=C/c1ccc(O)c(O)c1)c(C)n2C	16	5	43*	2	-3	64*
Oc1ccc(-c2nc3ccc4ccccc4c3c3c2CCC3)cc1O	15	-3	41*	2	-2	56*
O=S(=O)(c1ccc(C(F)(F)F)cc1)N1CCCc2nc(-c3ccc(Br)cc3)ccc21	1	-2	·	-3	3	·
COc1cc(NC(=O)[C@@H]2O[C@H](CO)[C@@H](O)[C@H]2O)cc(OC)c1OC	2	1	·	3	5	·
CCC(=O)NC(c1ccc(C)cc1)c1cc(Cl)c2cccnc2c1O (centres undefined)	·	·	62*	·	·	76*
Cc1ccc(S(=O)(=O)NC(=O)Nc2ccc(N(C)C)cc2)cc1	25	6	44*	26*	5	45*
Cn1c(/C=N/Nc2nc3ccccc3[nH]2)nc2ccccc21	27	-9	36*	0	-4	44*
COCc1cc(C)nc(SCC(=O)c2ccc(O)c(O)c2)c1C#N	17	4	61*	6	3	50*
O=S1(=O)Nc2c(ccc3cccnc23)-c2ccccc21	·	·	36*	·	·	31
COc1ccccc1NC(=O)c1ccccc1NC(=O)c1ccccn1	-4	-3	-22	-4	-6	·
Oc1c(C(Nc2nccs2)c2ccc(C(F)(F)F)cc2)ccc2cccnc12 (centres undefined)	7	5	43*	-5	-1	54*
Cc1cccc(Oc2ncnc(N)c2[N+](=O)[O-])c1C	4	1	2	0	3	·
CC(=NNC(=S)N1CCN(C2CCCCCC2)CC1)c1ccccn1	20	-1	19	1	1	·
O=C(N/N=C/c1c[nH]c2ccccc12)c1ccc(O)c(O)c1	27	6	53*	12	5	82*
Oc1ccc(F)c2cccnc12	1	1	24	0	1	·
Cc1nc(NC(=O)CSc2nc(N)cc(N)n2)sc1C	-8	4	4	-3	-4	·
Cc1ccc2c(C)c(C(=O)N3CCN(C4CCS(=O)(=O)C4)CC3)oc2c1C (centres undefined)	7	0	-2	0	3	·
SMILES	mABHD4 FP	TCR CD3 inh	HTRA1 inhibitor	PRMT1 inh	SIAE primary	HTRA1 conf
Cc1ccccc1N=Cc1cccc(O)c1O	·	·	49*	·	·	32
Cc1ccc(C(=O)CC(SCC(=O)O)c2ccc([N+](=O)[O-])cc2)cc1 (centres undefined)	-3	1	-7	4	-1	·
COc1cccc(Cl)c1NC(=O)N1CCc2c([nH]c3ccccc23)C1C(F)(F)F (centres undefined)	2	7	-36	2	-3	·
CN(C)CC(=O)Nc1nc(-c2ccccc2)cs1	3	10	2	1	1	·
Cc1ccc(OCC(=O)N2CCCC(CO)(CCOc3ccccc3)C2)cc1 (centres undefined)	-3	-2	-7	5	2	·
C=CCn1c(SCC(=O)O)nnc1-c1ccco1	-1	·	·	-2	-5	·
CCCC(=O)NC(c1ccccc1OC)c1ccc2cccnc2c1O (centres undefined)	·	·	34	·	·	·
CC1(C)CCCN(C(=O)c2ccc3c(c2NCCO)C(=O)c2ccccc2C3=O)C1	5	-17	42*	-1	6	39*
c1ccc2cc(-c3cc4ccccn4c3)ccc2c1	12	-1	39*	5	-3	14
OCCOc1ccc(CN2CCN(CCCc3ccccc3)C(CCO)C2)cc1 (centres undefined)	-5	-5	-7	-3	-4	·
Cc1ccc([C@H]2C(C(=O)O)=CC[C@@H](c3ccc(Cl)cc3)N2S(=O)(=O)c2ccc(C)cc2)cc1	1	-7	-41	2	-11	·
CCOc1ccccc1CN1CCNC(=O)C1CC(=O)NCCCn1cccn1 (centres undefined)	6	2	7	3	6	·
Cc1ccc(O)c(CNCCNCc2cc(C)ccc2O)c1	13	4	38*	-2	3	53*
C[C@H](NS(=O)(=O)c1ccc(Cl)cc1)C(=O)OCC(=O)c1ccc[nH]1	-5	-6	38*	8	-3	-1
C#CCCC(=O)Nc1sc2c(c1-c1nc3ccccc3s1)CCN(C(C)C)C2	7	·	·	16	-3	·
Cc1cc(N/N=C/c2ccc(Cl)cc2)nc(NCc2ccccc2)n1	11	2	-38	-1	7	·
CCOc1ccc(C(Nc2cccnc2)c2cc(Cl)c3cccnc3c2O)cc1 (centres undefined)	0	0	43*	12	0	42*
CCn1c(CSc2nccn2C)nc2cc(C(=O)O)ccc21	·	·	38*	·	·	48*
Cc1ccc(N=Nc2ccc(O)c3ncccc23)cc1C	6	-1	39*	2	7	82*
COc1ccccc1NC(=O)c1sc2nc(-c3ccco3)ccc2c1N	·	·	-4	·	·	·
Cc1nc2ccc(-c3nc4ccc(N)cc4[nH]3)cc2[nH]1	8	-13	6	3	6	·
O=c1cc(CN2CCN(Cc3ccccc3)CC2)c2ccc(O)c(O)c2o1	19	11	61*	6	1	70*
CC(N=Cc1cccc(O)c1O)c1ccccc1 (centres undefined)	·	·	66*	·	·	100*
CCOc1ccc(NC(=O)CCC(=O)N/N=C(\C)c2cccs2)cc1	0	-1	-1	-3	1	·
